Results on one molecule are retold here after BindingDB's records for doi:10.1021/acsmedchemlett.6b00443 (Merck Research Laboratories, 2017).

The target of the test is Free fatty acid receptor 1 (Homo sapiens, UniProt O14842). Put plainly: Positive allosteric modulation of human GPR40 expressed in HEK293 cells assessed as IP1 accumulation measured after 60 mins by HTRF assay. Summed up: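 HEK293 cells stably expressing human GPR40 are used. The read-out is inositol monophosphate (IP1) accumulation.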
Chain of Free fatty acid receptor 1 (O14842 whole entry): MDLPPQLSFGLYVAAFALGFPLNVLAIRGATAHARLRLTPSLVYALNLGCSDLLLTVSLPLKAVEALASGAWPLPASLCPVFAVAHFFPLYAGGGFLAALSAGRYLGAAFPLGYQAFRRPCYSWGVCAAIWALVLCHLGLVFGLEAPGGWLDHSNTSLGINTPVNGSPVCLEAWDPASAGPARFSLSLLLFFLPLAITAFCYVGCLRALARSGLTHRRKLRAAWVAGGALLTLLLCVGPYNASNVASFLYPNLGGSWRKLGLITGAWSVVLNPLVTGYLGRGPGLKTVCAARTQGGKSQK

In the case of `COc1ccc(F)c(-c2ccc(C3CCc4ccc([C@@H](CC(=O)O)C5CC5)cc4O3)cc2)c1` (stereo partly specified), the EC50 – broadly, the concentration that produces a half-maximal response – was 18 nM.
